Test results from the RNAGym collection of RNA variant scans (doi:10.1038/nmeth.2970).

B1: NELF-E aptamer (parent)
chain: CCCAACGACUGCCGAGCGAGAUUACGCUUGAGCGCCCCACUGAGGAUGCCCACGGGCGAUUGGGGCACGG

Variants of: B1
Test: HiTS-RAP
Settings: with NELF-E (Drosophila)
Outline: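 Aptamer DNA templates bearing a T7 promoter and a ter site were sequenced on an Illumina GAIIx flowcell. T7 RNA polymerase then transcribed them in situ, and GST-Tus halted transcription over 30 minutes at 37°C. After a 30-minute room-temperature equilibration with NELF-E-mOrange at 0.064 to 1000 nM in HEPES binding buffer, clusters were imaged, using only the first binding curve. Intensities normalised to sequencing intensity were averaged per sequence and fitted with weighted Hill fits to give Kd, retaining only fits whose variance stayed under 1,000,000.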

Point of comparison: C12U G34A, Kd 5.3 nM. Against it:
- U10G C38U — 1.8-fold higher, 9.49 nM
- U10G U47G — within 1.5-fold, 6.24 nM
- U10G U47A — 2-fold higher, 10.8 nM
- G11U G55U — within 1.5-fold, 7.1 nM
- G11U G55A — 1.7-fold higher, 8.79 nM
- G11U A52U — 3.1-fold higher, 16.5 nM
- G11U A52G — within 1.5-fold, 3.84 nM
- C12G U22G — within 1.5-fold, 5.79 nM
- C12G U22C — within 1.5-fold, 6.9 nM
- C13G A59G — 2.3-fold higher, 12.2 nM
- U10G G64C — within 1.5-fold, 6.95 nM
- U10G G64A — within 1.5-fold, 7.4 nM
- U10G G64U — within 1.5-fold, 7.3 nM
- U10G G65C — 3.2-fold higher, 17 nM
- U10G G65A — within 1.5-fold, 4.82 nM
- U10G G65U — within 1.5-fold, 6.08 nM
- G11A G20U — 1.6-fold higher, 8.59 nM
- C12U G16U — within 1.5-fold, 5.76 nM
- C12G G54A — 3.4-fold higher, 18.2 nM
- G11U C53U — within 1.5-fold, 3.96 nM
- C12G U29G — within 1.5-fold, 5.61 nM
- C12G U29C — within 1.5-fold, 6.33 nM
- C12G U29A — within 1.5-fold, 5.65 nM
- G11U C57U — within 1.5-fold, 6.12 nM
- C12U U41G — within 1.5-fold, 6.2 nM
- G11A U29G — within 1.5-fold, 6.58 nM
- U10G G54U — within 1.5-fold, 6.86 nM
- U10G G54A — 2.3-fold higher, 12 nM
- C12U C17G — within 1.5-fold, 6.2 nM
- U10G C33A — within 1.5-fold, 5.76 nM
- U10G C33U — within 1.5-fold, 5.07 nM
- U10G C33G — within 1.5-fold, 5.96 nM
- C12G U23G — within 1.5-fold, 5.85 nM
- C12G U23C — within 1.5-fold, 3.97 nM
- U10G C40U — 12-fold higher, 63.9 nM
- U10G C40G — within 1.5-fold, 5.38 nM
- C12G A21U — within 1.5-fold, 6.04 nM
- C12G A21G — within 1.5-fold, 7.12 nM
- C12G C36U — within 1.5-fold, 7.29 nM
- G11U G42A — 11-fold higher, 55.9 nM
- U10G U61G — 1.6-fold higher, 8.63 nM
- U10G U61A — 5.6-fold higher, 29.9 nM
- C12G G42A — 7.5-fold higher, 39.8 nM
- C12G G26U — within 1.5-fold, 5.65 nM
- C12G G26A — within 1.5-fold, 4.12 nM
- C12G G62U — 2-fold higher, 10.8 nM
- G11A G14A — within 1.5-fold, 6.34 nM
- G11A G14U — within 1.5-fold, 6.48 nM
- G11U C12G — within 1.5-fold, 5.8 nM
- G11U C12U — within 1.5-fold, 4.76 nM
- G11A G18A — within 1.5-fold, 7.8 nM
- G11U U47G — within 1.5-fold, 7.92 nM
- C13G A19G — within 1.5-fold, 5.43 nM
- C13G A19U — within 1.5-fold, 4.52 nM
- U10G G16A — within 1.5-fold, 5.62 nM
- U10G G16C — within 1.5-fold, 6.96 nM
- U10G G16U — within 1.5-fold, 6.08 nM
- U10G C27U — within 1.5-fold, 3.87 nM
- U10G C27A — within 1.5-fold, 5.02 nM
- U10G C27G — within 1.5-fold, 4.93 nM
- U10G C13G — within 1.5-fold, 4.78 nM
- U10G C13U — within 1.5-fold, 4.7 nM
- U10G C13A — within 1.5-fold, 5.77 nM
- C12A U23G — within 1.5-fold, 5.88 nM
- G11U A43G — 8.6-fold higher, 45.8 nM
- C12G G20U — 1.5-fold higher, 7.97 nM
- U10G A52C — within 1.5-fold, 5.8 nM
- U10G A52U — 2.8-fold higher, 14.9 nM
- U10G A52G — within 1.5-fold, 4.22 nM
- C12G C53U — within 1.5-fold, 5.74 nM
- G11U A24G — within 1.5-fold, 5.82 nM
- G11U A24U — within 1.5-fold, 5.45 nM
- G11C C12G — within 1.5-fold, 5.71 nM
- G11U G54A — 2.7-fold higher, 14.1 nM
- G11A C17G — within 1.5-fold, 6.96 nM
- C12G A31G — within 1.5-fold, 7.14 nM
- C13A A24G — 1.7-fold higher, 9.1 nM
- U10G C35G — within 1.5-fold, 6.33 nM
- U10G C35U — 3.1-fold higher, 16.3 nM
- U10G C35A — within 1.5-fold, 7.32 nM
- G11A C12G — within 1.5-fold, 7.18 nM
- G11A U41A — 15-fold higher, 77 nM
- G11A U41G — within 1.5-fold, 6.14 nM
